# Assays:
# [1] = (§1) % stability in human plasma after 10 minutes.; assay type: ADME, organism-based; settings: plasma, read-out: Stability
# In short: (§2)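 Pooled heparinized plasma from 4 volunteers was incubated at 37 °C with test compound at a final concentration of 30 ug/mL, with DMSO-only controls. The reaction was stopped with 2 M citric acid at 10 and 60 min, with a zero-time sample. Supernatants were analysed by reversed-phase HPLC at 240 nm against an internal standard, in duplicate, and reported as % compound remaining.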
# [2] = (§3) % stability in human plasma after 60 minutes.; assay type: ADME, organism-based; settings: plasma, read-out: Stability; in short: as §2
# [3] = % stability in krebs buffer after 60 minutes.; assay type: physicochemical; settings: Krebs buffer; read-out: Stability
# In short: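 Test compound, at a final concentration of 30 ug/mL, was spiked into Krebs buffer at 37 °C for 60 min, then quenched with 2 M citric acid. Supernatant was analysed by reversed-phase HPLC with UV detection at 240 nm and an internal standard, in duplicate. The read-out was % compound remaining.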
# [4] = biological target: T1, Glucocorticoid receptor (Rattus norvegicus) (UniProt P06536); experiment: Percentage reduction in thymus weight (248.99+/-23.19 mg) at 50 ug dose; assay type: functional
# T1 sequence (whole entry): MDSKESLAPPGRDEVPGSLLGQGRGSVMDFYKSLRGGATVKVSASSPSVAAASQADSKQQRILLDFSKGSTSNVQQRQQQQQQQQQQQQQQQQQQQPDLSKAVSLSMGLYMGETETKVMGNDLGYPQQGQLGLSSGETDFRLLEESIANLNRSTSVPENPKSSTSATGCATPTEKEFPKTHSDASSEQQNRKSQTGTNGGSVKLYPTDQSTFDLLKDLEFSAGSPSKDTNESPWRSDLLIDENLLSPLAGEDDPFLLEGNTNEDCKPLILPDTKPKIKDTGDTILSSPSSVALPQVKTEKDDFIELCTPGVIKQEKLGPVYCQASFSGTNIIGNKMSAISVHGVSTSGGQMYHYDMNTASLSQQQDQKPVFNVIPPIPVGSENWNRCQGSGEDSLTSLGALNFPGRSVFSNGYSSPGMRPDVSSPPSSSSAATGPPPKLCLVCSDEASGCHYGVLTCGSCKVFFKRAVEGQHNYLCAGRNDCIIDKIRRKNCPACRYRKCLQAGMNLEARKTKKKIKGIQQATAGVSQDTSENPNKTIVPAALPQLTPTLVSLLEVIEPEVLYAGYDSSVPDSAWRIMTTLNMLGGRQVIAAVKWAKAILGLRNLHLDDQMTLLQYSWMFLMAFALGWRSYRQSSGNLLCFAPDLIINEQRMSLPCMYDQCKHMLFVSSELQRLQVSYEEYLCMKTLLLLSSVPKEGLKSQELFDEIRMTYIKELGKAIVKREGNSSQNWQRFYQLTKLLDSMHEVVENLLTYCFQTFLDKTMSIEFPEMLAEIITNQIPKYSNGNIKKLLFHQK
# Homo sapiens [5] = organism: Homo sapiens; experiment: as §1; assay type: ADME, organism-based; settings: 10 min; in short: as §2
# Homo sapiens [6] = organism: Homo sapiens; experiment: as §3; assay type: ADME, organism-based; settings: 1 h; in short: as §2
# Glucocorticoid receptor = biological target: T2, Glucocorticoid receptor (Homo sapiens, UniProt P04150); experiment: Affinity for human glucocorticoid receptor
# T2 sequence (P04150 whole entry): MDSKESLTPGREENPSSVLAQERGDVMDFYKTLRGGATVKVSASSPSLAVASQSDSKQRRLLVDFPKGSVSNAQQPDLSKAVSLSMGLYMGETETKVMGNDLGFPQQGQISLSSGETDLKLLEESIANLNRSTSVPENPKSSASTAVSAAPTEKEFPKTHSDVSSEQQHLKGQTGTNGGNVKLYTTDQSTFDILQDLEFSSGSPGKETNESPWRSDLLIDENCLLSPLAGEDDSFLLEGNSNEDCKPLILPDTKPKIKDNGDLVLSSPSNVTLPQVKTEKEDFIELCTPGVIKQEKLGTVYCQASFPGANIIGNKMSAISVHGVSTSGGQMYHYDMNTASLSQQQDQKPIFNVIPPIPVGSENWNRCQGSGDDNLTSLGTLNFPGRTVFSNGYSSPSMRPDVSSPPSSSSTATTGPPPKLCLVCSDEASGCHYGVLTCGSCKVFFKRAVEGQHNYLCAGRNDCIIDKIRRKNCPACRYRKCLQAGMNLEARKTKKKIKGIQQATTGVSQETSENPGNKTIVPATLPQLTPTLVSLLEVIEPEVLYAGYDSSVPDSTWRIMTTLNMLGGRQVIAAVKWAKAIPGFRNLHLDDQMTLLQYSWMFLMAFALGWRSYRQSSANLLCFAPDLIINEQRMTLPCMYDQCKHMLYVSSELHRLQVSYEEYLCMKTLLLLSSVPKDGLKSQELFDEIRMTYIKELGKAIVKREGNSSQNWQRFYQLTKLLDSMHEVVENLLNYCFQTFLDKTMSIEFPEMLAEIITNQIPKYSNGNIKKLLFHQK
# Rattus norvegicus [7] = experiment: Inhibition of rat ear edema as percentage change in mean weight (58.02+/-1.46 mg) from control group of 55.67+/-1.22 mg at 1.56 ug dose
# Rattus norvegicus [8] = experiment: Inhibition of rat ear edema as percentage change in mean weight (47.85+/-1.09 mg) from control group of 55.67+/-1.22 mg at 6.25 ug dose
# Rattus norvegicus [9] = experiment: Inhibition of rat ear edema as percentage change in mean weight (47.21+/-1.28 mg) from control group of 55.67+/-1.22 mg at 25.00 ug dose
# Rattus norvegicus [10] = experiment: Inhibition of rat ear edema as percentage change in mean weight (43.03+/-1.19 mg) from control group of 55.67+/-1.22 mg at 100.00 ug dose
# Rattus norvegicus [11] = experiment: Inhibition of rat ear edema as percentage change in mean weight (64.86+/-2.70 mg) from control group of 72.25+/-2.24 mg at 0.06 microg dose; assay type: functional
# Rattus norvegicus [12] = experiment: Inhibition of rat ear edema as percentage change in mean weight (39.79+/-0.99 mg) from control group of 55.67+/-1.22 mg at 1.00 ug dose; assay type: functional
# Rattus norvegicus [13] = experiment: Inhibition of rat ear edema as percentage change in mean weight (40.57+/-1.10 mg) from control group of 55.67+/-1.22 mg at 4.00 ug dose; assay type: functional
# Rattus norvegicus [14] = experiment: Inhibition of rat ear edema as percentage change in mean weight (44.39+/-2.26 mg) from control group of 72.25+/-2.24 mg at 4.00 ug dose; assay type: functional
# Rattus norvegicus [15] = experiment: Inhibition of rat ear edema as percentage change in mean weight (44.71+/-1.53 mg) from control group of 72.25+/-2.24 mg at 1.00 ug dose; assay type: functional
# Rattus norvegicus [16] = experiment: Inhibition of rat ear edema as percentage change in mean weight (45.29+/-1.16 mg) from control group of 55.67+/-1.22 mg at 0.25 ug dose; assay type: functional
# Rattus norvegicus [17] = experiment: Inhibition of rat ear edema as percentage change in mean weight (47.21+/-1.49 mg) from control group of 72.25+/-2.24 mg at 0.25 ug dose; assay type: functional
# [18] = half life in human plasma.; assay type: ADME, organism-based
# In short: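 Pooled heparinised plasma from 4 volunteers, stored at −20 °C; compound spiked to final 30 ug/mL at 37 °C. Half-life taken from additional time points in this incubation; reaction stopped with 2 M citric acid, samples frozen overnight and centrifuged. Supernatant analysed by reverse-phase HPLC with UV at 240 nm, internal standard dexamethasone or hydrocortisone; duplicates.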
# Rattus norvegicus [19] = experiment: Inhibition of rat ear edema as percentage change in mean weight (71.65+/-2.81 mg) from control group of 72.25+/-2.24 mg at a 1.56 ug dose; assay type: functional
# Rattus norvegicus [20] = experiment: Inhibition of rat ear edema as percentage change in mean weight (46.46+/-2.86 mg) from control group of 72.25+/-2.24 mg at 100 ug dose; assay type: functional
# Rattus norvegicus [21] = experiment: Inhibition of rat ear edema as percentage change in mean weight (49.76+/-2.12 mg) from control group of 72.25+/-2.24 mg at 25.00 ug dose; assay type: functional
# Rattus norvegicus [22] = experiment: Inhibition of rat ear edema as percentage change in mean weight (54.84 +/- 2.18 mg) from control group of 72.25+/-2.24 mg at 10.00 ug dose; assay type: functional
# Rattus norvegicus [23] = experiment: Inhibition of rat ear edema as percentage change in mean weight (55.94 +/- 3.31 mg) from control group of 72.25+/-2.24 mg at 6.25 ug dose; assay type: functional
structure (smiles),measurement,setting,value
CCC[C@@H]1O[C@@H]2CC3C4C[C@H](F)C5=CC(=O)CC[C@]5(C)[C@@]4(F)[C@@H](O)C[C@]3(C)[C@]2(S[C@H]2CCOC2=O)O1 (some centres not stated),remaining at 10 min,[1],0%
same,remaining at 1 h,[2],0%
same,remaining at 1 h,[3],82%
CCCC1O[C@@H]2C[C@H]3[C@@H]4CCC5=CC(=O)C=C[C@]5(C)[C@H]4[C@@H](O)C[C@]3(C)[C@]2(C(=O)CO)O1 (some centres not stated),Reduction,[4],48%
"CCC[C@@H]1O[C@@H]2CC3C4C[C@H](F)C5=CC(=O)CC[C@]5(C)[C@@]4(F)[C@@H](O)C[C@]3(C)[C@]2(SC2COC(=O)C2)O1 (single isomer, unassigned; isomer B)",Stability,Homo sapiens [5],56%
same,Stability,Homo sapiens [6],0%
same,remaining at 1 h,[3],100%
CC1(C)O[C@@H]2CC3C4C[C@H](F)C5=CC(=O)C=C[C@]5(C)[C@@]4(F)[C@@H](O)C[C@]3(C)[C@]2(S[C@@H]2CCOC2=O)O1 (some centres not stated),remaining at 10 min,[1],45%
same,remaining at 1 h,[2],15%
same,remaining at 1 h,[3],90%
same,IC50,Glucocorticoid receptor,1.4 nM
same,Decrease,Rattus norvegicus [7],0%
same,Decrease,Rattus norvegicus [8],14%
same,Decrease,Rattus norvegicus [9],15.2%
same,Decrease,Rattus norvegicus [10],22.7%
CCC(=O)O[C@]1(C(=O)SCF)[C@H](C)C[C@H]2[C@@H]3C[C@H](F)C4=CC(=O)C=C[C@]4(C)[C@@]3(F)[C@@H](O)C[C@@]21C [FLUTICASONE PROPIONATE],Decrease,Rattus norvegicus [11],10.23%
same,Decrease,Rattus norvegicus [12],28.5%
same,Decrease,Rattus norvegicus [13],27.1%
same,Decrease,Rattus norvegicus [14],38.6%
same,Decrease,Rattus norvegicus [15],38.1%
same,Decrease,Rattus norvegicus [16],18.6%
same,Decrease,Rattus norvegicus [17],34.7%
CCC[C@@H]1O[C@@H]2CC3C4C[C@H](F)C5=CC(=O)CC[C@]5(C)[C@@]4(F)[C@@H](O)C[C@]3(C)[C@]2(SCC2CCOC2=O)O1 (some centres not stated),remaining at 10 min,[1],100%
same,remaining at 1 h,[2],100%
same,remaining at 1 h,[3],100%
same,half-life,[18],> 240 min
CCC[C@@H]1O[C@@H]2CC3C4C[C@H](F)C5=CC(=O)C=C[C@]5(C)[C@@]4(F)[C@@H](O)C[C@]3(C)[C@]2(SC2CCOC2=O)O1 (some centres not stated),remaining at 10 min,[1],0%
same,remaining at 1 h,[2],0%
same,remaining at 1 h,[3],77%
CC1(C)O[C@@H]2CC3C4C[C@H](F)C5=CC(=O)CC[C@]5(C)[C@@]4(F)[C@@H](O)C[C@]3(C)[C@]2(S[C@@H]2CCOC2=O)O1 (some centres not stated),remaining at 10 min,[1],28%
same,remaining at 1 h,[2],0%
same,remaining at 1 h,[3],92%
CCC[C@@H]1O[C@@H]2CC3C4C[C@H](F)C5=CC(=O)CC[C@]5(C)[C@@]4(F)[C@@H](O)C[C@]3(C)[C@]2(S[C@@H]2CCOC2=O)O1 (some centres not stated),remaining at 10 min,[1],19%
same,remaining at 1 h,[2],0%
same,remaining at 1 h,[3],91%
same,half-life,[18],5 min
same,IC50,Glucocorticoid receptor,6.4 nM
same,Decrease,Rattus norvegicus [19],0.83%
same,Decrease,Rattus norvegicus [20],35.7%
same,Decrease,Rattus norvegicus [21],31.1%
same,Decrease,Rattus norvegicus [22],24.1%
same,Decrease,Rattus norvegicus [23],22.6%

# From ChEMBL document CHEMBL1134348, “Novel glucocorticoid antedrugs possessing a 17beta-(gamma-lactone) ring” (J Med Chem, 2001)
